The subject of series [1] is HeLa cells. The experiment in a line: Cellular uptake. It is filed as cell-based. The method, boiled down:
(§1)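 Cells were grown 48 h in folate-free RPMI 1640, then given conjugates at 5 μg/mL DOX for 1 h at 37°C. For blocking, 1 mM free folate was added before the conjugates. For microscopy, monolayers were rinsed 3× with PBS, fixed in 4% paraformaldehyde for 15 min and imaged by fluorescence at equal exposure. For flow cytometry, 3×10^5 trypsinized cells per tube received the same treatment and were rinsed before reading.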

Series [2] relates to KB cells. The experiment in a line: Cellular uptake. It is filed as cell-based. In outline:
as §1

For series [3], the system named is HeLa cells. The experiment in a line: MTT cytotoxicity assay. Type of series: cell-based. In outline:
(§2)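 Cells kept in folate-free medium were seeded at 5×10^3 per well and grown 24 h. They were then exposed for 2 h at 37°C to serial dilutions of 1.56–25.00 μg/mL DOX equivalent, followed by 72 h in drug-free DMEM. MTT (5 mg/mL stock) was added for 4 h, formazan was dissolved in DMSO and absorbance read at 490 nm. Five parallel experiments; mean ± SD.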
(In general: Tetrazolium dyes change colour on reduction, which living cells bring about.)

Series [4] deals with KB cells. The experiment in a line: MTT cytotoxicity assay. Type of series: cell-based. In outline: as §2
The test system of series [5] is HeLa cells. As to the kind of experiment: Apoptosis assay. As to conditions: 3 μg/mL DOX. Type of series: cell-based. The method, boiled down: (§3)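 HeLa or KB cells were seeded at 4×10^5 per well, cultured 24 h, then exposed to conjugates at 3 μg/mL DOX for 24 h at 37°C. For receptor blocking, 1 mM free folate was added before the drug. Trypsinized and floating cells were pooled and stained with annexin V-FITC/PI. 20,000 cells per sample were analysed by flow cytometry, with FSC/SSC gating to exclude debris. Q2 was scored as late and Q4 as early apoptosis. Mean ± SD, three independent experiments.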

The test system of series [6] is KB cells. The experiment in a line: Apoptosis assay. Particulars: 3 μg/mL DOX. It is filed as cell-based. The method, boiled down: as §3
Series [7] in a line: Pharmacokinetic analysis of plasma DOX after intravenous injection. Type of series: in vivo. As to conditions: Kunming mice, i.v. 5 mg/kg DOX, noncompartmental.
Series [8] in a line: Tissue distribution of DOX after intravenous injection. Type of series: in vivo. Particulars: mice, i.v. 5 mg/kg, compared with free DOX. In outline: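 Male Kunming mice (~25 g, 6–8 weeks) received 5 mg/kg DOX equivalent intravenously. Heart, liver, spleen and kidney were collected at 30 min and 3 h. Tissue was homogenized in ethanol/HCl/water and centrifuged at 12,000 rpm for 15 min. DOX in the supernatant was measured by fluorescence spectrophotometry. n=4; mean ± SD.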

A further series concerns Subcutaneous KB tumors. The experiment in a line: KB xenograft tumor mouse model. As to conditions: KB xenograft nude mice, single i.v. dose 8 mg/kg DOX. Type of series: in vivo, BALB/c nude mice. The method, boiled down: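 Female BALB/c nude mice (6–8 weeks, 16–18 g) were inoculated subcutaneously in the front armpit with 2.5×10^6 KB cells. Once tumors were established, mice got a single tail-vein injection of 8 mg/kg DOX equivalent; saline served as control. Tumors were measured every 4 days, with volume = length × width² × 0.52. Body weight was recorded every 4 days and survival was followed. n=6 per group; mean ± SD.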

Where [9] appears, read: 2 h drug incubation then 72 h culture, DOX concentration, mean ± SD.

By IC50 is commonly meant the point on the concentration scale where inhibition reaches its midpoint. By Cmax is commonly meant the peak of the concentration-time curve. What is called Vz is the apparent volume that relates the amount in the body to the concentration in plasma or blood. Low readings indicate little distribution into tissue, high ones wide distribution into tissue.

Take “folate-polyethylene glycol-immunoglobulin G-doxorubicin [FA-PEG-IgG-DOX]”: in the series on HeLa cells [1] (5 μg/mL DOX, 1 h, 37°C), the “fluorescence intensity (microscopy)” value is “apparently higher than IgG-DOX”. Also, the “uptake after 1 mM folate pretreatment (microscopy)” value with HeLa cells [1] (1 mM folate pretreatment) was “could be blocked”. Besides, the “fluorescence intensity (microscopy)” value in the series on KB cells [2] (5 μg/mL DOX, 1 h, 37°C) is listed as “apparently higher than IgG-DOX”. For the same substance, in the series on KB cells [2] (1 mM folate pretreatment), the “uptake after 1 mM folate pretreatment (microscopy)” value is “could be blocked”. Further, in the series on HeLa cells [3], the “IC50 as fraction of that of IgG-DOX” value was “about 1/8” and the “antitumor activity, times higher than IgG-DOX” value is recorded as “at least 8 times”. In addition, the half-inhibitory concentration (IC50) with HeLa cells [3] (setting [9]) is 3.22 ± 0.9 µg/mL. Further, in the series with KB cells [4], the “IC50 as fraction of that of IgG-DOX” value was “about 1/12” and the “antitumor activity, times higher than IgG-DOX” value is reported as “at least 8 times”. Besides, in the series on KB cells [4] (setting [9]), the IC50 is 1.78 ± 0.4 µg/mL. In the series on HeLa cells [5], the “proapoptotic effect after pretreatment with 1 mM folate” value is listed as “significantly diminished”. Also, the “proapoptotic effect after pretreatment with 1 mM folate” value with KB cells [6] is recorded as “significantly diminished”. Also, in [7], the “AUC(0–∞)” value was 992.943 μg/mL⋅h, the CLz was 0.19 mL/day/kg, the Cmax was 225.275 ng/mL and the Vz was 0.070 L/kg. In addition, in series [8], the “DOX concentration in the heart” value is “at the same level with that following free DOX injection”. In the series with Subcutaneous KB tumors, the body weight change result is “minor body weight reduction”, the “survival of treated mice” value is reported as “prolonged the survival of treated mice compared with DOX” and the “tumor growth from day 12 to day 25” value was “maintained a very low growth rate”. The “average tumor size at day 25 after injection” value in the series with Subcutaneous KB tumors (day 25) was determined as 553 mm^3.

The values are drawn from publication PMC5383082 (International Journal of Nanomedicine, 2017).
